Key:
Liver microsome = assay: Clearance in rat liver microsomes at 2 uM by LC-MS/MS analysis; type: ADME
Procedure, shortened: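 Rat liver microsomes at 0.5 mg/mL were incubated with 2 μM compound (final) and an NADPH-regenerating system. Aliquots were taken at 1, 3, 6, 9, 15, 25, 35 and 45 min and quenched in acetonitrile containing internal standard. Depletion was measured by LC-MS/MS. Clmic = −slope × 1000 / protein concentration (mg/mL), not corrected for microsomal protein binding.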

Cannabinoid receptor 2 = Cannabinoid receptor 2 (Homo sapiens, UniProt P34972); assay: Displacement of [3H]CP55940 from human CB2 receptor expressed in CHOK1 cells after 1 hr by liquid scintillation counting analysis; type: cell-based, CHO-K1
Procedure, shortened: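 Membranes from butyrate-treated (5 mM, 24 h) CHO-K1 cells stably expressing human CB2, incubated with 0.3 nM [3H]CP55940 and increasing ligand concentrations, 60 min, 30 °C, pH 7.4 Tris buffer with 0.1% fatty acid-free BSA and 1% DMSO; nonspecific binding with 10 μM CP55940; filtration, scintillation counting; tested in triplicate.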

Cannabinoid receptor 1 = Cannabinoid receptor 1 (Homo sapiens, UniProt P21554); assay: Displacement of [3H]CP55940 from human CB1 receptor expressed in CHOK1 cells after 1 hr by liquid scintillation counting analysis; type: cell-based, CHO-K1
Chain of Cannabinoid receptor 1 (P21554 whole entry): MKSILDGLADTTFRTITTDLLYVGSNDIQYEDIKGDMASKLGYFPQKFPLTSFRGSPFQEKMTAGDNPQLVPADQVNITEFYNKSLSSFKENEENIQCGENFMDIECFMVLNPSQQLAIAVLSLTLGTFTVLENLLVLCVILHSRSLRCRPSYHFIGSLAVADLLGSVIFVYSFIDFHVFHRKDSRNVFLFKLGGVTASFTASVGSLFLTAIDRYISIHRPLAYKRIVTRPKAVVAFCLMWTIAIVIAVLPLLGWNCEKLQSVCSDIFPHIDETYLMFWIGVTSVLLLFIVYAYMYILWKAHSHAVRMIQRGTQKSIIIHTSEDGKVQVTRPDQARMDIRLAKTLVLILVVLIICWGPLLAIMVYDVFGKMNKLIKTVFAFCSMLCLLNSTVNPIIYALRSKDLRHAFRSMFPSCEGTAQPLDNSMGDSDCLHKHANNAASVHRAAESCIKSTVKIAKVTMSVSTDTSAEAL

Chain of Cannabinoid receptor 2 (P34972 whole entry): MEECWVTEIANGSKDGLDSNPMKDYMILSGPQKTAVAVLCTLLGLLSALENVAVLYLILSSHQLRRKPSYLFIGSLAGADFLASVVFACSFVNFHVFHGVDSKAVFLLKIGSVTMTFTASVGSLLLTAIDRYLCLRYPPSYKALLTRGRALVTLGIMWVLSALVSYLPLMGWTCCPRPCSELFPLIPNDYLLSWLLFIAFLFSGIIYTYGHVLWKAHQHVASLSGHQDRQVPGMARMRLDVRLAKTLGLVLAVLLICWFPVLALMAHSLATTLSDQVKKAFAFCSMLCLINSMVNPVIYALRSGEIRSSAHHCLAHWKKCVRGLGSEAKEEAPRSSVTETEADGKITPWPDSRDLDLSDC

CCCCOc1ncc(C(=O)N[C@@H]2CCCC[C@H]2O)cc1-c1ccc(Cl)cc1
CLH (Liver microsome): 101 µL/min/mg | Ki (Cannabinoid receptor 2): > 10000 nM | Ki (Cannabinoid receptor 1): 43.8 nM

N#Cc1ccc(-c2cc(C(=O)N[C@@H]3CCCC[C@H]3O)cnc2OCC2CC2)cc1
Ki (Cannabinoid receptor 2): > 10000 nM | Ki (Cannabinoid receptor 1): 23.6 nM

Cc1cc(COc2ncc(C(=O)N[C@@H]3CCCC[C@H]3O)cc2-c2ccc(Cl)cc2)on1
CLH (Liver microsome): 151 µL/min/mg | Ki (Cannabinoid receptor 2): > 10000 nM | Ki (Cannabinoid receptor 1): 10.6 nM

O=C(N[C@@H]1CCCC[C@H]1O)c1cnc(OCC2CC2)c(-c2ccc(Cl)cc2Cl)c1
Ki (Cannabinoid receptor 2): > 5000 nM | Ki (Cannabinoid receptor 1): 122 nM

O=C(N[C@@H]1CCCC[C@H]1O)c1cnc(OCC(F)(F)F)c(-c2ccc(Cl)cc2)c1
CLH (Liver microsome): 23 µL/min/mg | Ki (Cannabinoid receptor 2): > 7000 nM | Ki (Cannabinoid receptor 1): 12.4 nM

CN(CC1CC1)c1ncc(C(=O)N[C@@H]2CCCC[C@H]2O)cc1-c1ccc(Cl)cc1
CLH (Liver microsome): 1730 µL/min/mg | Ki (Cannabinoid receptor 2): > 10000 nM | Ki (Cannabinoid receptor 1): 51.1 nM

Cc1c(C(=O)N[C@@H]2CCCC[C@H]2O)cc(-c2cc(C(F)(F)F)ccc2Cl)n1CC1CCCCC1
CLH (Liver microsome): 1323 µL/min/mg | IC50 (Cannabinoid receptor 2): > 5000 nM | IC50 (Cannabinoid receptor 1): 9.5 nM

O=C(NN1CCCCC1)c1cnc(OCC2CC2)c(-c2ccc(Cl)cc2)c1
Ki (Cannabinoid receptor 2): > 10000 nM | Ki (Cannabinoid receptor 1): 563 nM

CS(=O)(=O)Nc1ccc(-c2cc(C(=O)N[C@@H]3CCCC[C@H]3O)cnc2OCC2CC2)cc1
Ki (Cannabinoid receptor 2): > 10000 nM | Ki (Cannabinoid receptor 1): 1900 nM

NC(=O)c1ccc(-c2cc(C(=O)N[C@@H]3CCCC[C@H]3O)cnc2OCC2CC2)cc1
Ki (Cannabinoid receptor 2): > 10000 nM | Ki (Cannabinoid receptor 1): > 8000 nM

O=C(N[C@@H]1CCCC[C@H]1O)c1ccc(OCC2CC2)c(-c2ccc(Cl)cc2)n1
Ki (Cannabinoid receptor 2): 863 nM | Ki (Cannabinoid receptor 1): 1830 nM

O=C(N[C@H]1CCCC[C@@H]1O)c1cnc(OCC2CC2)c(-c2ccc(Cl)cc2)c1
Ki (Cannabinoid receptor 2): 2640 nM | Ki (Cannabinoid receptor 1): 247 nM

O=C(N[C@@H]1CCCC[C@H]1O)c1cnc(OC2CCCC2)c(-c2ccc(Cl)cc2)c1
Ki (Cannabinoid receptor 2): > 10000 nM | Ki (Cannabinoid receptor 1): 374 nM

O=C(N[C@@H]1CCCC[C@H]1O)c1cnc(OC2CCCCC2)c(-c2ccc(Cl)cc2)c1
CLH (Liver microsome): 662 µL/min/mg | Ki (Cannabinoid receptor 2): > 10000 nM | Ki (Cannabinoid receptor 1): 3030 nM

O=C(O)c1ccc(-c2cc(C(=O)N[C@@H]3CCCC[C@H]3O)cnc2OCC2CC2)cc1
Ki (Cannabinoid receptor 2): > 10000 nM | Ki (Cannabinoid receptor 1): > 10000 nM

O=C(N[C@@H]1CCCC[C@H]1O)c1cnc(OCC2CC2)c(-c2ccc(Cl)c(Cl)c2)c1
Ki (Cannabinoid receptor 2): 1260 nM | Ki (Cannabinoid receptor 1): 305 nM

O=C(N[C@@H]1CCCC[C@H]1O)c1cnc(OCC2CC2)c(-c2ccc(F)cc2)c1
CLH (Liver microsome): 37 µL/min/mg | Ki (Cannabinoid receptor 2): > 10000 nM | Ki (Cannabinoid receptor 1): 42.8 nM

O=C(N[C@@H]1CCCC[C@H]1O)c1cc(-c2ccc(Cl)cc2)c(OCC2CC2)cn1
Ki (Cannabinoid receptor 2): 1530 nM | Ki (Cannabinoid receptor 1): > 7000 nM

O=C(N[C@@H]1CCCC[C@H]1O)c1cnc(Oc2ccccc2)c(-c2ccc(Cl)cc2)c1
CLH (Liver microsome): 353 µL/min/mg | Ki (Cannabinoid receptor 2): > 10000 nM | Ki (Cannabinoid receptor 1): 1660 nM

O=C(N[C@@H]1CCCC[C@H]1O)c1cnc(OCc2ccccc2)c(-c2ccc(Cl)cc2)c1
CLH (Liver microsome): 20 µL/min/mg | Ki (Cannabinoid receptor 2): > 10000 nM | Ki (Cannabinoid receptor 1): 40.2 nM

From ChEMBL document CHEMBL3108674, “6-Alkoxy-5-aryl-3-pyridinecarboxamides, a new series of bioavailable cannabinoid receptor type 1 (CB1) antagonists including peripherally selective compounds” (J Med Chem, 2013)
